Tests used:
[1] = tested on: Human immunodeficiency virus 2; assay: Antiviral activity against HIV-2 infected in thymidine kinase deficient CEM cells assessed as inhibition of virus-induced cytopathicity after 4 days; format: functional, organism-based; conditions: Human immunodeficiency virus 2, CCRF-CEM, 96 h
Method in brief: (§1)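 Wild-type CEM/0 or thymidine kinase-deficient CEM/TK- T-lymphocyte cultures infected with HIV-1 or HIV-2 and exposed to virus and compound together for 4 days. Giant cell formation (virus-induced cytopathicity) scored by microscopy; value is the 50% effective concentration.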

[2] = Cytotoxicity against human CEM cells; format: cell-based; conditions: CCRF-CEM (CEM) cells
[3] = Hydrolysis half life in human CEM cell extracts at pH 6.9; format: ADME, CCRF-CEM
Method in brief: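 CEM cell extracts (pH 6.9) incubated with the triester, added from a 3.0 mM DMSO stock, and sampled at several incubation times. Hydrolysis half-life determined.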

[4] = tested on: Human immunodeficiency virus 2; assay: Antiviral activity against HIV-2 infected in wild type CEM cells assessed as inhibition of virus-induced cytopathicity after 4 days; format: functional, organism-based; conditions: Human immunodeficiency virus 2, CCRF-CEM, 96 h; method in brief: as §1
[5] = Hydrolysis half life in 25 mM phosphate buffer at pH 7.3 by reversed HPLC analysis; format: physicochemical
[6] = tested on: Human immunodeficiency virus 1; assay: Antiviral activity against HIV-1 infected in wild type CEM cells assessed as inhibition of virus-induced cytopathicity after 4 days; format: functional, organism-based; conditions: Human immunodeficiency virus 1, CCRF-CEM, 96 h; method in brief: as §1

| Structure (SMILES) | EC50 [1] [µM] | CC50 [2] [µM] | half-life [3] [h] | EC50 [4] [µM] | half-life [5] [h] | EC50 [6] [µM] |
| --- | --- | --- | --- | --- | --- | --- |
| Cc1cccc2c1O[P@@](=O)(OC[C@@H]1C=C[C@H](n3cc(C)c(=O)[nH]c3=O)O1)OC2 | 3.2 | 179 | 8.7 | 1.1 | 9.2 | 0.48 |
| Cc1cccc2c1O[P@](=O)(OC[C@@H]1C=C[C@H](n3cc(C)c(=O)[nH]c3=O)O1)OC2 | 0.16 | 39 | 18 | 0.17 | 22.1 | 0.09 |
| Cc1cn([C@H]2C=C[C@@H](CO)O2)c(=O)[nH]c1=O [STAVUDINE] | 150 | > 250 | – | 1.3 | – | 0.78 |

— ChEMBL document CHEMBL2163319, “Stereoselective synthesis and antiviral activity of methyl-substituted cycloSal-pronucleotides” (J Med Chem, 2012)
